≈ marks a conversion by molar mass, not a printed value. One block for each compound: values may come before it. Calls of active or inactive are those of the source. The rule behind the calls is not given here.
Legend:
[1] = test system: Mus musculus; experiment: Antipruritic activity in mouse assessed as inhibition of substance P-induced pruritus at 30 mg/kg administered 30 mins prior to substance P challenge measured over 60 mins; type: functional, organism-based
Method in brief: (§1)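 Oral dose given 30 min before substance P challenge. Scratches counted over 60 min. Data are mean ± SEM, n = 7–8/group, analysed by Dunnett's test.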

[2] = test system: Mus musculus; experiment: Antiinflammatory activity in mouse assessed as inhibition of picryl chloride-induced contact hypersensitivity reaction at 10 mg/kg, po administered 30 mins prior to picryl chloride challenge; type: functional, organism-based
Method in brief: (§2)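 Mice sensitized with picryl chloride one week before the study. Oral dose given 30 min before picryl chloride challenge. Data are mean ± SEM, n = 5/group, analysed by Dunnett's test.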

[3] = Antioxidant activity assessed as suppression of H2O2/cobalt2+-mediated hydroxyl radical formation by luminol-based […] assay; type: physicochemical
[4] = Antioxidant activity assessed as suppression of H2O2/DETAPAC-Fe2+-mediated hydroxyl radical formation by measuring oxidation of dihydrorhodamine after 5 mins by fluorescence assay; type: physicochemical
[5] = test system: Mus musculus; experiment: Antiinflammatory activity in ICR mouse assessed as inhibition of picryl chloride-induced contact hypersensitivity reaction administered topically on left ear after 24 hrs; type: functional
Method in brief: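 Mice sensitized with picryl chloride; test agent applied topically at 0.1 mg/ear in acetone. Percent inhibition is the drug-treated group's percent response relative to the control group, n = 5, reported as the mean of 5 animals.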

[6] = Solubility of the compound in phosphate buffer solution at pH 7.4; type: physicochemical
Method in brief: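 Solubility taken as the amount dissolved in phosphate buffer solution at pH 7.4, in […].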

[7] = test system: Liver microsome; experiment: Metabolic stability in human liver microsomal fraction assessed per mg of protein; type: ADME; settings: microsomes
Method in brief: (§3)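 Metabolic stability measured in human or rat liver microsomal fraction. Reported as mL/min/mg protein.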

[8] = test system: Liver microsome; experiment: Metabolic stability in rat liver microsomal fraction assessed per mg of protein; type: ADME; settings: microsomes; method in brief: as §3
[9] = Apparent permeability in human Caco2 cells; type: ADME, cell-based; settings: Caco-2
Method in brief: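 Caco-2 monolayer permeability reported as apparent permeability (Papp), in units of 10^-6 cm/s.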

[10] = Clearance in mouse at 1 mg/kg, iv; type: ADME, organism-based; settings: in vivo
Method in brief: (§4)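 Mouse plasma PK after a single 1 mg/kg iv injection. Clearance (mL/min/kg) and steady-state volume of distribution (L/kg) derived from the plasma concentration profile.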

[11] = Volume of distribution at steady state in mouse at 1 mg/kg, iv; type: ADME, organism-based; settings: in vivo, read-out: Vdss; method in brief: as §4
[12] = AUC in mouse at 1 mg/kg, iv; type: ADME, organism-based; settings: in vivo
Method in brief: (§5)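 Mouse pharmacokinetic study with single dosing, intravenous at 1 mg/kg or oral at 10 mg/kg. Plasma drug concentrations were measured, and AUC was taken from the plasma concentration curve. The same study also gave CL and Vdss (iv), Cmax (po) and oral bioavailability.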

[13] = AUC in mouse at 10 mg/kg, po; type: ADME, organism-based; settings: in vivo; method in brief: as §5
[14] = Cmax in mouse at 10 mg/kg, po; type: ADME, organism-based; design: dose 10 mg/kg, route oral; settings: in vivo
Method in brief: (§6)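 Mouse plasma PK after 10 mg/kg oral dosing. Cmax in ng/mL. Bioavailability derived from oral AUC compared with AUC after a 1 mg/kg iv dose.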

[15] = Oral bioavailability in mouse at 10 mg/kg; type: ADME, organism-based; settings: in vivo; method in brief: as §6
[16] = test system: Mus musculus; experiment: Antiinflammatory activity in po dosed mouse assessed as inhibition of picryl chloride-induced contact hypersensitivity reaction administered 30 mins prior to picryl chloride challenge; type: functional, organism-based; method in brief: as §2
[17] = test system: Mus musculus; experiment: Antipruritic activity in mouse assessed as inhibition of substance P-induced pruritus at 10 mg/kg administered 30 mins prior to substance P challenge measured over 60 mins; type: functional, organism-based; method in brief: as §1
[18] = target: Dual specificity mitogen-activated protein kinase kinase; MEK1/2 (Homo sapiens) (UniProt P36507+Q02750); experiment: Inhibition of MEK1/2 (unknown origin); type: protein assay
Dual specificity mitogen-activated protein kinase kinase; MEK1/2 (Homo sapiens), sequence (P36507 whole entry, looked up): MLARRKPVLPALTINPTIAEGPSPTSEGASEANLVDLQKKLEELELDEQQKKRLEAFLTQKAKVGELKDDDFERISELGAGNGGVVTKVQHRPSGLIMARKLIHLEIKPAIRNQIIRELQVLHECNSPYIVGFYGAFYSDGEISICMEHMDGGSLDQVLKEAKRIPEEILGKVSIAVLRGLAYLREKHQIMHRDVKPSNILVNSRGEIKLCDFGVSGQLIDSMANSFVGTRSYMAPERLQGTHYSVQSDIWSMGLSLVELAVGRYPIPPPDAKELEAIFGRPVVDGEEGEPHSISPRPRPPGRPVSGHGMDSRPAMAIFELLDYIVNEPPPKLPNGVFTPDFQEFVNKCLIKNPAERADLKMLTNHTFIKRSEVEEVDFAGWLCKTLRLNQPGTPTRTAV
Dual specificity mitogen-activated protein kinase kinase; MEK1/2 (Homo sapiens), sequence (Q02750 whole entry, looked up): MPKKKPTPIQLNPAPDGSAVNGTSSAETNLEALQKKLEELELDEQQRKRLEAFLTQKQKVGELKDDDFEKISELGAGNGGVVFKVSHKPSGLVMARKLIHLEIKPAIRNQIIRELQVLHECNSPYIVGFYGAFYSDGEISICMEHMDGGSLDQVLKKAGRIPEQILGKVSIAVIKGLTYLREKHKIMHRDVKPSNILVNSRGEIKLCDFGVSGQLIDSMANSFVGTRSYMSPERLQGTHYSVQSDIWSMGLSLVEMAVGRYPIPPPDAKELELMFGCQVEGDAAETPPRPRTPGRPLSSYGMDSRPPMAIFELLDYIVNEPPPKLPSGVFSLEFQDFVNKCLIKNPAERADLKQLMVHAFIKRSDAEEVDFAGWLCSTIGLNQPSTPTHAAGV

SMILES: O=c1[nH]c2ccccc2n1CCCN1CCN(C(c2ccccc2)c2ccccc2)CC1
inhibition [1]: Active

SMILES: C[C@]12C=CC(=O)C=C1CC[C@@H]1[C@@H]2[C@@H](O)C[C@@]2(C)[C@H]1CC[C@]2(O)C(=O)CO
inhibition [2]: Active

IC50 [3]: 9.7 µM | IC50 [4]: 24 µM
SMILES: Cc1c(C)c2c(c(C)c1O)CCC(C)(C(=O)O)O2 (stereo unspecified) [TROLOX]

solubility [6]: 21 µg/mL (≈ 45.2 µM) | Stability [7]: 19 µL/min/mg | Stability [8]: < 10 µL/min/mg | Papp [9]: 14 ×10⁻⁶ cm/s | clearance [10]: 18 mL/min/kg | Vd [11]: 1 L/kg | AUC [12]: 927 ng·h/mL | AUC [13]: 1100 ng·h/mL | Cmax [14]: 511 ng/mL | bioavailability [15]: 12% | IC50 [3]: 8.6 µM | inhibition [18]: Active
SMILES: Cc1cccc(-n2c(N)c(NC(=O)c3c(C)c(O)c(C)c4c3OC(C)(C)C4)c(=O)n(C)c2=O)c1
inhibition (INH) [5]: 52% | inhibition [16]: Dose-dependent effect | inhibition [17]: Active

SMILES: Cc1c(O)c(C)c(C(=O)Nc2c(N)n(-c3cccc(C(=O)O)c3)c(=O)n(C)c2=O)c2c1CC(C)(C)O2
inhibition (INH) [5]: 9%

IC50 [3]: 82 µM | IC50 [4]: 54 µM
SMILES: O=C1O[C@H]([C@@H](O)CO)C(O)=C1O [ASCORBIC ACID]

SMILES: Cc1cc(C)cc(-n2c(N)c(NC(=O)c3c(C)c(O)c(C)c4c3OC(C)(C)C4)c(=O)n(C)c2=O)c1
inhibition (INH) [5]: 15%

IC50 [3]: 12.1 µM | IC50 [4]: 44 µM
SMILES: Cc1c(C)c2c(c(C)c1O)CC[C@@](C)(C(=O)Nc1c(N)n(-c3ccccc3)c(=O)n(C)c1=O)O2

SMILES: CCc1cccc(-n2c(N)c(NC(=O)c3c(C)c(O)c(C)c4c3OC(C)(C)C4)c(=O)n(C)c2=O)c1
inhibition (INH) [5]: 14%

SMILES: Cc1ccc(-n2c(N)c(NC(=O)c3c(C)c(O)c(C)c4c3OC(C)(C)C4)c(=O)n(C)c2=O)cc1
inhibition (INH) [5]: 30%

SMILES: CCOc1cccc(-n2c(N)c(NC(=O)c3c(C)c(O)c(C)c4c3OC(C)(C)C4)c(=O)n(C)c2=O)c1
inhibition (INH) [5]: 16%

SMILES: Cc1c(O)c(C)c(C(=O)Nc2c(N)n(-c3cccc(F)c3)c(=O)n(C)c2=O)c2c1CC(C)(C)O2
inhibition (INH) [5]: 10%

SMILES: Cc1ccc(-n2c(N)c(NC(=O)c3c(C)c(O)c(C)c4c3OC(C)(C)C4)c(=O)n(C)c2=O)cc1C
inhibition (INH) [5]: 45%

SMILES: C=CC[C@@H]1/C=C(\C)C[C@H](C)C[C@H](OC)[C@H]2O[C@@](O)(C(=O)C(=O)N3CCCC[C@H]3C(=O)O[C@H](/C(C)=C/[C@@H]3CC[C@@H](O)[C@H](OC)C3)[C@H](C)[C@@H](O)CC1=O)[C@H](C)C[C@@H]2OC [TACROLIMUS ANHYDROUS]
inhibition (INH) [5]: 53%

Source: ChEMBL document CHEMBL3763157, “Synthesis and biological evaluation of novel orally available 1-phenyl-6-aminouracils containing dimethyldihydrobenzofuranol structure for the treatment of allergic skin diseases” (Bioorg Med Chem Lett, 2016)
